Screening results (PubChem)
GalR3 antagonist = antagonists of human GalR3 | HEK293 GalR3-CNG cAMP membrane potential fluorescence; galR3 body fused to GalR1 C-terminus | inhibition, % at 3 µM | actives 0.44% (n = 360,000);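 active = inhibition above the screen-wide average plus 3 SD, cut at about 13% in these data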;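 note: forskolin and galanin both at EC90 stimulate the cells; cAMP rise reported by CNG channel membrane potential dye signal; 0% = forskolin plus galanin with DMSO and 100% = forskolin alone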
Target sequence (O60755 1-299 limits assumed): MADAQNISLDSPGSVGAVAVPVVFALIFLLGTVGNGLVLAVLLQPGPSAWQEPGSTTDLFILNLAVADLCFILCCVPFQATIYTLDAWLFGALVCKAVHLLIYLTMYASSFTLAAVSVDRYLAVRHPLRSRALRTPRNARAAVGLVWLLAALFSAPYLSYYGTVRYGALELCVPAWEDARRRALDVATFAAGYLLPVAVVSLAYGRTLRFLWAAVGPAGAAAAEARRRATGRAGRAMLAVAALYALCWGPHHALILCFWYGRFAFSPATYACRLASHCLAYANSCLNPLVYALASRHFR
OX1R antag-1 = blocks the human orexin 1 receptor; O43613; CHO/OX1R cells, Fluo-8 calcium fluorescence, orexin A; inhibition, % at 5 µM; actives 0.43% (n = 330,000); AID 434989;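 active = inhibition above its plate's threshold, mean inhibition of all tested compounds on the plate plus 3 SD, cut at about 37% in these data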;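 note: 0% = orexin A challenge wells and 100% = SB-334867-A antagonist wells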
OX1R antag-2 = blocks the human orexin 1 receptor. O43613. inhibition, % at 6.6 µM. OX1R-expressing cells, FRET antagonist read-out. actives 1.8% (n = 330,000); in the data active = inhibition mostly above about 38%, no sharp cut-off; inactive = mostly below about 40%;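 note: 0% = agonist challenge alone and 100% = reference antagonist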
GPR7 antagonist = human neuropeptides B/W receptor 1 antagonism | inhibition, % at 4.4 µM | AID 1861 | actives 1.1% (n = 290,000) | GPR7-expressing cells, fluorescence antagonist assay; in the data active = inhibition above about 16%, passing the limit was not always enough;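 note: cells stimulated with the agonist NPW; 0% = agonist with vehicle and 100% = vehicle without agonist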
Target sequence (P48145 whole entry, looked up): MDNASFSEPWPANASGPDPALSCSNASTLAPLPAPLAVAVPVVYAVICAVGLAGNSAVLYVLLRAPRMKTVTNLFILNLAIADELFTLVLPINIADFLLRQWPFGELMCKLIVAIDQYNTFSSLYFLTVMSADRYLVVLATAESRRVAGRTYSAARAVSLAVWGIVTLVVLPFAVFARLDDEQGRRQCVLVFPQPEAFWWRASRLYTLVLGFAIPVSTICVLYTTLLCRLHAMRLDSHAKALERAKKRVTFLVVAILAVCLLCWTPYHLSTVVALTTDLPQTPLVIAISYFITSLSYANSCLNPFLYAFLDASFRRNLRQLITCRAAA
CHO parental Ca = signal in parental CHO cells, OX1R antagonist counter-screen; actives 0.63% (n = 330,000); inhibition, % at 5.6 µM; parental CHO-K1, ATP-induced calcium, Fluo-8 fluorescence;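 active = inhibition above that plate's mean sample inhibition plus 3 SD, cut at about 26% in these data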;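 note: 0% = ATP-challenged DMSO wells and 100% = DMSO wells without ATP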
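Material: Parental CHO cells | Reagent: ATP | Compound dosing: Single nominal dose of 5.6 µM per compound | Detection: Intracellular calcium via Fluo-8 no-wash fluorescent dye | Read-out: % inhibition of ATP-induced calcium mobilization | Benchmarks: Low control ATP plus DMSO, high control DMSO only | Replicates: Singlicate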
An asterisk follows results filed as active; / = no result shown. Most compounds without a hit are left out; they make up all but 3.1% or so of the library.

SMILES	GalR3 antagonist	OX1R antag-1	OX1R antag-2	GPR7 antagonist	CHO parental Ca
Cc1ccc(N=Nc2ccc(O)c3ncccc23)cc1	1.0	44.5	20.5	-16.7	58.8*
O=C(Nc1cccc(O)c1)c1noc2c1CCc1ccccc1-2	-9.9	40.3	36.6*	6.2	-15.0
O=S(=O)(c1ccc(SCCOc2ccc(Br)cc2)nc1)N1CCCC1	-5.6	-12.8	-1.4	/	-17.6
CCOC(=O)C1(C)CCCN(C(=O)c2cccnc2)C1 (centres undefined)	-7.3	/	/	/	/
O=S(=O)(Nc1cccc(-c2cn3c(n2)SCC3)c1)c1cccs1	0.4	0.7	55.9*	-5.8	-3.1
Cc1ccc(-c2csc(=Nc3cccnc3)n2CCCN2CCCC2=O)cc1C	-1.6	-17.2	64.3*	6.0	-16.7
O=C(Nc1ccc2c(c1)OCO2)c1cnn2c1NC(c1ccco1)CC2C(F)(F)F (centres undefined)	0.3	-18.0	14.8	-8.9	46.8*
Cc1ccc(C)c(NC(=S)NNc2ccc(F)cc2F)c1	-4.3	83.4*	16.7	18.2	70.7*
NC1=NC(=O)/C(=C/c2ccc(Cl)cc2Cl)S1	-4.8	-3.8	-4.1	-15.1	-4.1
Cc1cnc(C)c(Nc2nc(C(N)Cc3ccc(Cl)cc3)cs2)n1 (centres undefined)	2.1	/	/	/	/
O=S(=O)(c1ccc(C(F)(F)F)cc1)N1CCCc2nc(-c3ccc(Br)cc3)ccc21	-0.2	/	/	/	/
CC(C)CN(C(=O)COC(=O)c1ccc([N+](=O)[O-])s1)c1c(N)n(Cc2ccccc2)c(=O)[nH]c1=O	-1.9	-11.2	28.3	/	-5.1
Cc1ccc(C)c(C(=O)OCC(=O)Nc2cccc(S(=O)(=O)N3CCCCC3)c2)c1	-8.0	53.7*	7.8	/	15.1
c1ccc(CC2CCN(C(c3cccs3)c3nnnn3C3CCCC3)CC2)cc1 (centres undefined)	-1.1	-10.1	9.6	-0.8	-12.1
Brc1c(-c2ccccc2)nc2n1Cc1ccccc1-2	-2.5	-29.0	64.1*	-10.5	-24.9
CN(CC(=O)NCC(=O)Nc1ccc(F)cc1)CC(=O)Nc1ccc(Cl)c(C(F)(F)F)c1	-6.4	/	/	/	/
C[C@H]1CN([C@@H](C)CO)C(=O)CCCn2cc(nn2)CO[C@@H]1CN(C)S(=O)(=O)c1cn(C)cn1	-3.5	/	/	/	/
O=[N+]([O-])c1ccc(N2CCc3ccccc3C2)cc1	-6.5	5.0	52.0*	-9.8	-4.4
C=CCN=C1NC(c2ccccc2C(F)(F)F)C(C(=O)OC)=C(C)N1Cc1ccc(C(F)(F)F)cc1 (centres undefined)	-2.6	/	/	/	/
Cc1nc(-c2cccc(NC(=O)c3ccc(-n4cccn4)cc3)c2)cs1	-7.0	-12.9	51.6*	/	-12.1
CCOc1ccc(CN(C)CC(=O)Nc2ccc3c(c2)CCC3)cc1OC	-6.7	-29.4	17.1	-9.4	-21.2
COC(=O)c1cc2ccccc2oc1=O	0.8	-20.6	30.7	-8.8	-4.3
O=C(Cn1nc(C(=O)O)c2ccccc2c1=O)Nc1cccc(S(=O)(=O)N2CCCCCC2)c1	-7.2	42.6*	32.1	/	32.5*
CC(C)c1ccc(NC(=O)N2CCc3ccccc3C2)cc1	-5.9	-31.4	9.3	41.2*	-14.2
O=C(CCNS(=O)(=O)c1ccc2nsnc2c1)N1CCN(c2ccncc2)CC1	-3.8	1.5	50.6*	/	-8.0
SMILES	GalR3 antagonist	OX1R antag-1	OX1R antag-2	GPR7 antagonist	CHO parental Ca
COc1cc(/C=C/C(=O)OCC(=O)Nc2ccccc2Sc2ccc(Cl)cc2)ccc1O	4.8	28.1	34.2	-3.2	61.5*
COc1cccc(N2C(=O)CC(Nc3ccc(N4CCOCC4)cc3)C2=O)c1 (centres undefined)	/	-6.1	39.2*	2.1	4.7
COc1ccc(CNC(=O)c2cc(=O)c3ccccc3o2)cc1	-8.9	-19.9	-2.8	-8.3	4.5
O=C(NC1CCCC1)C(c1cccnc1)N(CCc1ccccc1)C(=O)c1ccco1 (centres undefined)	-6.8	-13.7	56.6*	-1.5	8.9
CC(=O)Nc1ccc(S(=O)(=O)NN=c2sc3ccccc3n2C)cc1N	-3.5	/	/	/	/
CCCCOCC1CN(CCCC)S(=O)(=O)c2c(Oc3ccc(OC)cc3)cccc2O1 (centres undefined)	-4.9	/	/	/	/
COc1ccccc1CNC(=O)CCNS(=O)(=O)c1cccc2nsnc12	-4.5	-0.7	33.2	0.9	-10.5
CC(C)CN1CCC(CN2C(=S)NC[C@@H]2Cc2ccccc2)CC1	-3.0	/	/	/	/
O=C(Nc1ccccc1N1CCCCC1)c1cc(S(=O)(=O)N2CCOCC2)ccc1F	0.3	/	/	/	/
CCOc1cc(-c2ccccc2)nc2c1CN(S(=O)(=O)c1ccc(C)cc1)C(c1cccc(Cl)c1)C2 (centres undefined)	-6.6	/	/	/	/
COc1cccc(C2c3c(-c4cc(Cl)c(C)cc4O)n[nH]c3C(=O)N2Cc2cccnc2)c1 (centres undefined)	11.8	-25.3	7.4	-8.4	-33.4
Cc1ccc(-n2c(C)cc(C(=O)CSc3nncs3)c2C)cc1	-3.3	92.3*	56.6*	-1.9	23.7
CC(Cc1cccs1)NC(=O)Nc1ccc(Cl)c(Cl)c1 (centres undefined)	-1.8	47.4*	49.0*	-5.1	62.7*
CCCc1nc2c(C)cc(Br)cn2c1Cc1ccccc1OC	-4.0	/	/	/	/
COc1ccc(OC)c(/C=N\NC(=O)c2cc3c(ccc4ccccc43)o2)c1	3.8	16.7	73.4*	-6.7	-11.5
CCSc1nnc(-c2cc(Br)ccc2N=Cc2c(C)[nH]n(-c3ccccc3)c2=O)c(=O)[nH]1	11.2	-17.9	75.4*	5.5	-10.9
O=C(C1CCCO1)N1CCN(Cc2c(O)ccc3ccccc23)CC1 (centres undefined)	-3.1	-19.1	36.7	0.7	28.9*
CC(C)C1C(=O)N(Cc2cn(CCC3OCCO3)nn2)CCS(=O)(=O)N1Cc1ccc(-c2ccccc2Cl)cc1 (centres undefined)	-6.1	/	/	/	/
O=C1NC(=O)C2(CCCC2)N1	-4.4	/	/	/	/
C#CCOc1c(/C=C\c2nc(O)c([N+](=O)[O-])c(=O)[nH]2)cc(Br)cc1OC	-11.6	1.2	53.0*	-11.8	1.5
O=C(NCC1CCCO1)c1ccccc1S(=O)(=O)c1ccc([N+](=O)[O-])cc1 (centres undefined)	-7.4	1.7	75.8*	-12.4	-4.8
CC1(C)OC(=O)C2=C(CC(CCc3ccccc3)OC2c2cccc(C(F)(F)F)c2)O1 (centres undefined)	-5.2	/	/	/	/
CCN(CC(=O)Nc1cc(S(=O)(=O)N2CCCCC2)ccc1Cl)Cc1ccccc1	-6.6	-26.5	14.9	/	27.2
O=C(N[C@@H](Cc1cccnc1)C(=O)N1CCC[C@H]1C(=O)NC1CCCC1)c1cccs1	3.1	/	/	/	/
COC(=O)c1cc2c(c3c4ccccc4n(S(=O)(=O)c4ccccc4)c13)C(=O)N(Cc1ccc(N(C)C)cc1)C2	-5.6	/	/	/	/
SMILES	GalR3 antagonist	OX1R antag-1	OX1R antag-2	GPR7 antagonist	CHO parental Ca
O=C(Nc1ccccc1)c1cc(C2CCCCN2C(=O)c2ccc3c(c2)CCO3)on1 (centres undefined)	-7.1	/	/	/	/
CCCN(CC(=O)Nc1ccccc1OC)C(=O)c1ccc(S(=O)(=O)Nc2ccccc2OC)cc1	-5.8	/	/	/	/
C=C(C)COc1ccc(-c2[nH]ncc2-c2ccc(OC)cc2)c(O)c1	-5.9	-6.2	17.9	1.2	41.6*
O=C(CSc1nncs1)Nc1ccc(N2CCCCC2)cc1	-4.8	-1.9	-2.8	/	2.3
COC(=O)[C@]12C[C@H](CC(=O)NCc3cccs3)C(=O)N(CCC3=CCCCC3)C1=C[C@H](COCc1ccccc1)O[C@@H]2C	-9.7	/	/	/	/
COc1ccc(CN(C(=O)CSc2nnc(-c3ccccc3C)o2)c2ccc(F)cc2)cc1	-2.0	-15.8	48.1	-12.6	-21.4
